Results from ChEMBL document CHEMBL4321857, “Synthesis and Pharmacological Evaluation of Triazolopyrimidinone Derivatives as Noncompetitive, Intracellular Antagonists for CC Chemokine Receptors 2 and 5” (J Med Chem, 2019).
Active and inactive are the calls of the source. The calls are words filed in the database; no cut-off is given here.

Legend:
[1] = target: T1, C-C chemokine receptor type 5 (Homo sapiens, UniProt P51681); test: Antagonist activity at human TEV cleavage site-linked CCR5 expressed in human U2OS cells harboring beta-lactamase reporter gene assessed as inhibition of CCL3-induced beta-arrestin recruitment at 1 uM incubated for 30 mins followed by CCL3 stimulation and measured after 16 hrs by Tango assay relative to control; format: cell-based
Target sequence in this assay (P51681 whole entry, looked up): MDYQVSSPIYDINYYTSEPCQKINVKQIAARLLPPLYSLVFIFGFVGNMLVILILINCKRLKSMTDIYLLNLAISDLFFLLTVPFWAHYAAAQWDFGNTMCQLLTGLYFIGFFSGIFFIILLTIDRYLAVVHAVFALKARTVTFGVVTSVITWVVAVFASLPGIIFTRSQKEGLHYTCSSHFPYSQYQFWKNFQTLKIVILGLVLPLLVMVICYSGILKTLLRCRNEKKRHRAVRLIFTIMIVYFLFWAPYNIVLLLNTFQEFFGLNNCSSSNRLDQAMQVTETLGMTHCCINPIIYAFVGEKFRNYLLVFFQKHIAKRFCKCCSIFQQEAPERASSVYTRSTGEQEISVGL

[2] = target: T1, C-C chemokine receptor type 5; test: Antagonist activity at human TEV cleavage site-linked CCR5 expressed in human U2OS cells harboring beta-lactamase reporter gene assessed as inhibition of CCL3-induced beta-arrestin recruitment incubated for 30 mins followed by CCL3 stimulation and measured after 16 hrs by Tango assay; format: cell-based
Target sequence in this assay (P51681 whole entry): as the sequence (P51681 whole entry, looked up) above

[3] = target: T2, C-C chemokine receptor type 2 (Homo sapiens, UniProt P41597); test: Displacement of [3H]-CCR2-RA-[R] from human CCR2 expressed in human U2OS cells incubated for 2 hrs by scintillation spectrometric method; format: cell-based
Target sequence in this assay (P41597 whole entry): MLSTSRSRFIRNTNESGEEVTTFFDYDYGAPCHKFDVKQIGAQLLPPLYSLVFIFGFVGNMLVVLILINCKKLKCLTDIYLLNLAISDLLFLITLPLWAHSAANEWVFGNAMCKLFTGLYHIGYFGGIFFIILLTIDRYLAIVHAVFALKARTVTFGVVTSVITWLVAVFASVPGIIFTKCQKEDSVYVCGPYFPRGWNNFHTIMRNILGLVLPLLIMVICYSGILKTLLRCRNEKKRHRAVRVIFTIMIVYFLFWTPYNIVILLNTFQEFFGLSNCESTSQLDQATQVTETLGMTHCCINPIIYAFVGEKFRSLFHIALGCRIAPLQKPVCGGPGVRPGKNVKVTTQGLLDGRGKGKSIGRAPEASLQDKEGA

[4] = target: T1, C-C chemokine receptor type 5; test: Non-competitive insurmountable antagonist activity at human CCR5 expressed in human U2OS cell membranes assessed as Emax for CCL3-stimulated [35S]GTPgammaS binding at 30 nM preincubated for 30 mins followed by [35S]GTPgammaS addition and measured after 90 mins (reference value: 108 +/- 2%); format: functional
Target sequence in this assay (P51681 whole entry, looked up): as the sequence (P51681 whole entry, looked up) above

[5] = target: T2, C-C chemokine receptor type 2; test: Non-competitive insurmountable antagonist activity at human CCR2 expressed in human U2OS cell membranes assessed as Emax for CCL2-stimulated [35S]GTPgammaS binding at 3 nM preincubated for 30 mins followed by [35S]GTPgammaS addition and measured after 90 mins (reference value: 107 +/- 2%); format: functional
Target sequence in this assay (P41597 whole entry, looked up): as the sequence (P41597 whole entry) above

[6] = species: Homo sapiens; test: Selectivity ratio of IC50 for human TEV cleavage site-linked CCR5 expressed in human U2OS cells to IC50 for human TEV cleavage site-linked CCR2b expressed in human U2OS cells; format: cell-based
[7] = target: T2, C-C chemokine receptor type 2; test: Non-competitive insurmountable antagonist activity at human CCR2 expressed in human U2OS cell membranes assessed as Emax for CCL2-stimulated [35S]GTPgammaS binding at 10 nM preincubated for 30 mins followed by [35S]GTPgammaS addition and measured after 90 mins (reference value: 107 +/- 2%); format: functional
Target sequence in this assay (P41597 whole entry, looked up): as the sequence (P41597 whole entry) above

[8] = target: T2, C-C chemokine receptor type 2; test: Inverse agonist activity at human CCR2 assessed as reduction in [35S]GTPgammaS binding at 1 uM relative to control; format: functional; design: scale not given: the % may be the effect or the level left
Target sequence in this assay (P41597 whole entry, looked up): as the sequence (P41597 whole entry) above

[9] = target: T1, C-C chemokine receptor type 5; test: Non-competitive insurmountable antagonist activity at human CCR5 expressed in human U2OS cell membranes assessed as Emax for CCL3-stimulated [35S]GTPgammaS binding at 300 nM preincubated for 30 mins followed by [35S]GTPgammaS addition and measured after 90 mins (reference value: 108 +/- 2%); format: functional
Target sequence in this assay (P51681 whole entry, looked up): as the sequence (P51681 whole entry, looked up) above

[10] = target: T2, C-C chemokine receptor type 2; test: Non-competitive insurmountable antagonist activity at human CCR2 expressed in human U2OS cell membranes assessed as Emax for CCL2-stimulated [35S]GTPgammaS binding at 1 nM preincubated for 30 mins followed by [35S]GTPgammaS addition and measured after 90 mins (reference value: 107 +/- 2%); format: functional
Target sequence in this assay (P41597 whole entry, looked up): as the sequence (P41597 whole entry) above

[11] = target: T1, C-C chemokine receptor type 5; test: Non-competitive insurmountable antagonist activity at human CCR5 expressed in human U2OS cell membranes assessed as Emax for CCL3-stimulated [35S]GTPgammaS binding at 100 nM preincubated for 30 mins followed by [35S]GTPgammaS addition and measured after 90 mins (reference value: 108 +/- 2%); format: functional
Target sequence in this assay (P51681 whole entry, looked up): as the sequence (P51681 whole entry, looked up) above

[12] = target: T2, C-C chemokine receptor type 2; test: Antagonist activity at human TEV cleavage site-linked CCR2b expressed in human U2OS cells harboring beta-lactamase reporter gene assessed as inhibition of CCL2-induced beta-arrestin recruitment incubated for 30 mins followed by CCL2 stimulation and measured after 16 hrs by Tango assay; format: cell-based
Method in brief: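 Tango CCR2b-bla U2OS cells: 10 000 cells/well in FreeStyle medium, 30 min preincubation at room temperature with increasing antagonist concentrations (DMSO ≤0.5%), then 16 h with CCL2 at EC80 (5 nM), 37 °C, 5% CO2. LiveBLAzer-FRET B/G substrate 2 h at room temperature; 460/535 nm emission ratio at 400 nm excitation. IC50 by nonlinear regression.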
Target sequence in this assay (P41597 whole entry): as the sequence (P41597 whole entry) above

[13] = target: T2, C-C chemokine receptor type 2; test: Non-competitive insurmountable antagonist activity at human CCR2 expressed in human U2OS cell membranes assessed as Emax for CCL2-stimulated [35S]GTPgammaS binding at 100 nM preincubated for 30 mins followed by [35S]GTPgammaS addition and measured after 90 mins (reference value: 107 +/- 2%); format: functional
Target sequence in this assay (P41597 whole entry, looked up): as the sequence (P41597 whole entry) above

[14] = target: T1, C-C chemokine receptor type 5; test: Non-competitive insurmountable antagonist activity at human CCR5 expressed in human U2OS cell membranes assessed as Emax for CCL3-stimulated [35S]GTPgammaS binding at 1000 nM preincubated for 30 mins followed by [35S]GTPgammaS addition and measured after 90 mins (reference value: 108 +/- 2%); format: functional
Target sequence in this assay (P51681 whole entry, looked up): as the sequence (P51681 whole entry, looked up) above

[15] = target: T2, C-C chemokine receptor type 2; test: Non-competitive insurmountable antagonist activity at human CCR2 expressed in human U2OS cell membranes assessed as Emax for CCL2-stimulated [35S]GTPgammaS binding at 30 nM preincubated for 30 mins followed by [35S]GTPgammaS addition and measured after 90 mins (reference value: 107 +/- 2%); format: functional
Target sequence in this assay (P41597 whole entry, looked up): as the sequence (P41597 whole entry) above

[16] = target: T2, C-C chemokine receptor type 2; test: Antagonist activity at CCR2b in human THP1 cells assessed as inhibition of human MCP1 induced calcium flux by fluo-4 dye based fluorescence assay; format: functional, cell-based
Target sequence in this assay (P41597 whole entry): as above

| SMILES | inhibition [1] | Ki ([3]; read-out: Ki) [nM] | also measured |
| --- | --- | --- | --- |
| Cc1ccc(-c2ccc3c(c2)C=C(C(=O)Nc2ccc(C[N+](C)(C)C4CCOCC4)cc2)CCC3)cc1 | Active |  | IC50 ([2]; read-out: IC50): 6 nM |
| Nc1nc2[nH]c(C3CC3)c(Cc3ccc(Cl)cc3)c(=O)n2n1 | 31% | 1.8 |  |
| CCCCc1[nH]c2nc(N)nn2c(=O)c1Cc1cccc(Cl)c1 | > 70% | 2.3 | IC50 ([2]; read-out: pIC50 (converted)): 513 nM |
| CC(C)c1[nH]c2nc(N)nn2c(=O)c1Cc1ccc(Cl)c(Br)c1 | > 70% | 0.4 | Emax [4]: 81%; Emax [5]: 51%; Ratio IC50 [6]: 29; Emax [7]: 33%; Activity [8]: 7 to 8%; Emax [9]: 35%; Emax [10]: 72%; Emax [11]: 58%; IC50 [12]: 4 nM; IC50 ([2]; read-out: pIC50 (converted)): 112 nM |
| Cc1[nH]c2nc(N)nn2c(=O)c1Cc1cccc(Cl)c1 |  | 17.2 | Ki ([3]; read-out: pKi (converted)): 16.6 nM |
| Cc1ccc(Cc2c(C3CC3)[nH]c3nc(N)nn3c2=O)cc1 |  | 3.5 |  |
| COc1cccc(Cc2c(C3CC3)[nH]c3nc(N)nn3c2=O)c1 |  | 13 |  |
| Cc1ccccc1Cc1c(C2CC2)[nH]c2nc(N)nn2c1=O | 28% | 15.7 |  |
| CCC(CC)Cc1[nH]c2nc(N)nn2c(=O)c1Cc1cccc(Cl)c1 | 29% | 6.4 |  |
| O=C(O)c1ccccc1Oc1ccc(Cl)cc1NS(=O)(=O)c1ccc(Cl)c(Cl)c1 | < 50% |  |  |
| CC(C)c1[nH]c2nc(N)nn2c(=O)c1Cc1cc(Cl)ccc1Cl | 20% | 22.5 |  |
| Nc1nc2[nH]c(C3CC3)c(Cc3ccccc3)c(=O)n2n1 | 35% | 5.9 | Ki ([3]; read-out: pKi (converted)): 5.37 nM |
| Nc1nc2[nH]c(CCc3ccccc3)c(Cc3cccc(Cl)c3)c(=O)n2n1 |  | 52.3 | Ki ([3]; read-out: pKi (converted)): 51.3 nM |
| Nc1nc2[nH]c(-c3ccccc3)c(Cc3cccc(Cl)c3)c(=O)n2n1 |  | 26.7 |  |
| Cc1ccc(-c2[nH]c3nc(N)nn3c(=O)c2Cc2cccc(Cl)c2)cc1 |  | 159 | Ki ([3]; read-out: pKi (converted)): 155 nM |
| CC(=O)C1=C(O)C(=O)N(c2ccc(Cl)cc2F)[C@@H]1C1CCCCC1 | < 50% |  | IC50 ([2]; read-out: IC50): 703 nM |
| CCCCCCc1[nH]c2nc(N)nn2c(=O)c1Cc1cccc(Cl)c1 |  | 22 |  |
| Nc1nc2[nH]c(C3CC3)c(Cc3ccccc3Cl)c(=O)n2n1 | 27% | 14.5 |  |
| COc1ccccc1Cc1c(C2CC2)[nH]c2nc(N)nn2c1=O |  | 105 |  |
| CCCCCCCc1[nH]c2nc(N)nn2c(=O)c1Cc1cccc(Cl)c1 |  | 178 | Ki ([3]; read-out: pKi (converted)): 174 nM |
| CC(C)c1[nH]c2nc(N)nn2c(=O)c1Cc1cccc(Cl)c1 | > 70% | 1.9 | IC50 ([2]; read-out: pIC50 (converted)): 275 nM |

| SMILES | inhibition [1] | Ki ([3]; read-out: Ki) [nM] | also measured |
| --- | --- | --- | --- |
| CC(C)c1[nH]c2nc(N)nn2c(=O)c1Cc1cc(Cl)cc(Cl)c1 | > 70% | 2.2 | IC50 ([2]; read-out: pIC50 (converted)): 324 nM |
| CCCCCc1[nH]c2nc(N)nn2c(=O)c1Cc1cccc(Cl)c1 | 38% | 7.2 |  |
| CCc1[nH]c2nc(N)nn2c(=O)c1Cc1cccc(Cl)c1 | 29% | 4 |  |
| Nc1nc2[nH]c(C3CC3)c(Cc3cccc(C(F)(F)F)c3)c(=O)n2n1 | 36% | 5.9 | Ki ([3]; read-out: pKi (converted)): 5.5 nM |
| O=c1c(Cc2cccc(Cl)c2)c(C2CC2)[nH]c2ncnn12 | 60% | 1.7 |  |
| Cc1cccc(Cc2c(C3CC3)[nH]c3nc(N)nn3c2=O)c1 | 62% | 2.5 |  |
| Nc1nc2[nH]c(C3CC3)c(Cc3cccc(F)c3)c(=O)n2n1 | 43% | 3.4 |  |
| CC(C)c1[nH]c2nc(N)nn2c(=O)c1Cc1cc(Br)cc(Br)c1 | 64% | 2.1 |  |
| Cc1nc2[nH]c(C3CC3)c(Cc3cccc(Cl)c3)c(=O)n2n1 | 35% | 3.5 |  |
| Nc1nc2[nH]c(C3CC3)c(Cc3ccc(F)cc3)c(=O)n2n1 | 31% | 4.1 |  |
| Nc1nc2[nH]c(C3CC3)c(Cc3ccc(Cl)c(Cl)c3)c(=O)n2n1 | > 70% | 0.4 | IC50 ([2]; read-out: pIC50 (converted)): 214 nM |
| CC[C@@H](c1ccc(F)c(F)c1)n1c(C(=O)OC)c(-c2ccno2)[nH]c1=S | < 50% |  |  |
| CCCc1[nH]c2nc(N)nn2c(=O)c1Cc1cccc(Cl)c1 | 64% | 3.6 | Ki ([3]; read-out: pKi (converted)): 3.47 nM |
| CC(C)c1[nH]c2nc(N)nn2c(=O)c1Cc1cccc(Cl)c1Cl | > 70% | 1.6 | Ratio IC50 [6]: 4; Emax [7]: 91%; Emax [13]: 50%; Activity [8]: 7 to 8%; Emax [9]: 56%; Emax [14]: 25%; Emax [11]: 79%; Emax [15]: 75%; IC50 [12]: 21 nM; IC50 ([2]; read-out: pIC50 (converted)): 81.3 nM |
| Nc1nc2[nH]c(C3CC3)c(Cc3cccc(Cl)c3)c(=O)n2n1 | > 70% | 1.3 | IC50 [16]: 16 to 20 nM; IC50 [12]: 10 nM; IC50 ([2]; read-out: pIC50 (converted)): 575 nM |
| Nc1nc2[nH]c(C3CCCC3)c(Cc3cccc(Cl)c3)c(=O)n2n1 | > 70% | 1.6 | IC50 ([2]; read-out: pIC50 (converted)): 372 nM |
| Nc1nc2[nH]c(C3CC3)c(Cc3cccc(Br)c3)c(=O)n2n1 | 60% | 0.9 | Ki ([3]; read-out: pKi (converted)): 0.832 nM |
| Nc1nc2[nH]c(C3CC3)c(Cc3ccc(Br)cc3)c(=O)n2n1 | 14% | 1.5 |  |
| COc1ccc(Cc2c(C3CC3)[nH]c3nc(N)nn3c2=O)cc1 |  | 20.9 |  |
| CC(C)c1[nH]c2nc(N)nn2c(=O)c1Cc1ccc(Cl)c(Cl)c1 | > 70% | 0.6 | IC50 ([2]; read-out: pIC50 (converted)): 123 nM |
| Nc1nc2[nH]c(C3CC3)c(Cc3cccc(I)c3)c(=O)n2n1 | 66% | 0.9 |  |
